Assay results reported in ChEMBL document CHEMBL4665872, “Rational design of cell-permeable cyclic peptides containing a d-Pro-l-Pro motif” (Bioorg Med Chem, 2020).
The source made the active and inactive calls. No cut-off for these calls is given here.

Assays:
[1] = Metabolic stability of the compound in human MDA-MB-468 cells assessed as protein-tyrosine phosphatase-mediated endogenous dephosphorylation incubated for 2 hrs; type: ADME, cell-based; details: mda-mb-468, 2 h
[2] = molecular target: Mitogen-activated protein kinase; ERK1/ERK2 (Homo sapiens) (UniProt P27361+P28482); assay: Inhibition of ERK1/2 phosphorylation in EGF-stimulated human MDA-MB-468 cells incubated for 2 hrs followed by 10 mins EGF stimulation by Western blotting analysis
Method in brief: (§1)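 MDA-MB-468 cells grown to ~80% confluence, serum-starved 20 h, then given peptide at the indicated concentrations in serum-free medium for 2 h. EGF (50 ng/mL final) added for 10 min. Lysis in RIPA with protease/phosphatase inhibitors and 5 mM EDTA; ~20 μg protein run on 10% SDS-PAGE. Blots probed for phospho- and total MEK and ERK1/2, GAPDH loading control.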

[3] = molecular target: Dual specificity mitogen-activated protein kinase kinase; MEK1/2 (Homo sapiens) (UniProt P36507+Q02750); assay: Inhibition of MEK phosphorylation in EGF-stimulated human MDA-MB-468 cells incubated for 2 hrs followed by 10 mins EGF stimulation by Western blotting analysis; method in brief: as §1
[4] = molecular target: T1, Growth factor receptor-bound protein 2 (Homo sapiens, UniProt P62993); assay: Binding affinity to Grb2-SH2 domain (unknown origin) expressed in Escherichia coli […] after 1 hr by fluorescence polarization assay; details: in the assay text read “after 2 hrs” for “after 1 hr”
Method in brief: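 GST-Grb2 SH2 domain expressed in E. coli BL21(DE3), glutathione-Sepharose purified. […] IC50 from four-parameter logistic fit of FP versus peptide concentration, three sets of experiments.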

[5] = Drug uptake in human HeLa cells assessed as cytosolic entry efficiency measured as fluorescence at 5 uM incubated for 2 hrs by flow cytometry relative to CPP9 (100%); type: ADME, cell-based
Method in brief: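 HeLa cells seeded 24 h earlier, given 5 μM naphthofluorescein-labelled peptide in DMEM with 1% or 10% FBS, 37 °C, 2 h. Cells DPBS-washed, trypsinized, flow cytometry with 633-nm excitation, APC channel, 10,000 live-cell events gated. Signal read as cytosolic entry because NF is non-fluorescent in acidic compartments; mean ± SD of three independent experiments, relative to CPP9 (100%).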

[6] = test system: MDA-MB-468; assay: Effect on intracellular MEK expression in EGF-stimulated human MDA-MB-468 cells incubated for 2 hrs followed by 10 mins EGF stimulation by Western blotting analysis; type: functional, cell-based; method in brief: as §1
[7] = molecular target: T1, Growth factor receptor-bound protein 2; assay: Binding affinity to Grb2-SH2 domain (unknown origin) expressed in Escherichia coli […] after 2 hrs by fluorescence polarization assay

T1 sequence (P62993 whole entry, the tested form may be a part): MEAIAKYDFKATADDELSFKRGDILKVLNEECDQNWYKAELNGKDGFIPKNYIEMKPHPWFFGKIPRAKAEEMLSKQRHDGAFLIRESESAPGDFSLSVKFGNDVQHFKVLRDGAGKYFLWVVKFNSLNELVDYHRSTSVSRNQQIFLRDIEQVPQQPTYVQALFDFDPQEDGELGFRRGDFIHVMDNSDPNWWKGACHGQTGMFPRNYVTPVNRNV
Chain of Dual specificity mitogen-activated protein kinase kinase; MEK1/2 (Homo sapiens) (P36507 whole entry, looked up, the tested form may be a part): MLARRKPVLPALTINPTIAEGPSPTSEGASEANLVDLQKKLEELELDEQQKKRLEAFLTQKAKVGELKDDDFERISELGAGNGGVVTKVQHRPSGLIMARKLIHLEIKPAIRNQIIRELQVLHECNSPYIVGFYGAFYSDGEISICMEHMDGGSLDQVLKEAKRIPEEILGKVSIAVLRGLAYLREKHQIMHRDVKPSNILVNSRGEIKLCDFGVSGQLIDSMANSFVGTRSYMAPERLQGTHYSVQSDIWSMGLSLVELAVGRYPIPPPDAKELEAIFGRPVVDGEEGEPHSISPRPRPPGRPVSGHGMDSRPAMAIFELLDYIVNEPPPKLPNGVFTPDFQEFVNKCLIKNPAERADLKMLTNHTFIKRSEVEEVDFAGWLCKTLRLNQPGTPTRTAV
Chain of Dual specificity mitogen-activated protein kinase kinase; MEK1/2 (Homo sapiens) (Q02750 whole entry, looked up, the tested form may be a part): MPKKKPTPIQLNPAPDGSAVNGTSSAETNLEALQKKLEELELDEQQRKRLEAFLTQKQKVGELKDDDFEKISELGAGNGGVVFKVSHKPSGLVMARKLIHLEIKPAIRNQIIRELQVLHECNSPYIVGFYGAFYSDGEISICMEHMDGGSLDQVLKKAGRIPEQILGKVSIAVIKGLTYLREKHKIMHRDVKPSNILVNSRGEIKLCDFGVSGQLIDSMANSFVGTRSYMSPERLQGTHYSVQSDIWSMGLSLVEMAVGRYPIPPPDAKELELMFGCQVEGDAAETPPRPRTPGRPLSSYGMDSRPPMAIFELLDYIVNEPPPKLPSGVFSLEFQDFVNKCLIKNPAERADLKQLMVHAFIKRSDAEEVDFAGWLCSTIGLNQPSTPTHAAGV
Chain of Mitogen-activated protein kinase; ERK1/ERK2 (Homo sapiens) (P27361 whole entry, looked up): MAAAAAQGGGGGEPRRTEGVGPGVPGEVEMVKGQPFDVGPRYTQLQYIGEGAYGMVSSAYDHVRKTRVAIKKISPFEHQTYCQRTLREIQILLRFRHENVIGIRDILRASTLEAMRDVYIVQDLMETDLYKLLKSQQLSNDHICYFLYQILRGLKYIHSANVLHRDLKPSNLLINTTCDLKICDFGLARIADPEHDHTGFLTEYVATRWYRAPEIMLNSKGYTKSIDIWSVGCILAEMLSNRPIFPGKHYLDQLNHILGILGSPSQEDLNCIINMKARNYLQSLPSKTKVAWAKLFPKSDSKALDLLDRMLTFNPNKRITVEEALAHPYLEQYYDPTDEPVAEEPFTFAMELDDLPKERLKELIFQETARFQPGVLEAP
Chain of Mitogen-activated protein kinase; ERK1/ERK2 (Homo sapiens) (P28482 whole entry, looked up): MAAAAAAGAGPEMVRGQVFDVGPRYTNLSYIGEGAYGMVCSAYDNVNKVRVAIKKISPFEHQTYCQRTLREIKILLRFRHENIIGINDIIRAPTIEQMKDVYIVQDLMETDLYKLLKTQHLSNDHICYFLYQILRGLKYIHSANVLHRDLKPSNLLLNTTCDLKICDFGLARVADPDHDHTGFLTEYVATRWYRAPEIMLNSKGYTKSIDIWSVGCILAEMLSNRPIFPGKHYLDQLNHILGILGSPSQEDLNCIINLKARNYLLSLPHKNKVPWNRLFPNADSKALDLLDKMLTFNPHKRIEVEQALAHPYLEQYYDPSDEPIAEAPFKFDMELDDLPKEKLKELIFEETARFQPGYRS

| Compound | Stabilty [1] | inhibition [2] | inhibition [3] | IC50 [4] | RFU [5] | Activity [6] | IC50 [7] |
| --- | --- | --- | --- | --- | --- | --- | --- |
| CC(C)[C@@H]1NC(=O)[C@H](Cc2ccc(OP(=O)(O)O)cc2)NC(=O)[C@H](CCCNC(=N)N)NC(=O)[C@H](CCCNC(=N)N)NC(=O)[C@@H]2CCCN2C(=O)[C@H]2CCCN2C(=O)[C@@H](CCCNC(=N)N)NC(=O)[C@H](Cc2ccc3ccccc3c2)NC(=O)[C@H](Cc2ccccc2)NC(=O)[C@H](CC(=O)NCCOCCOCC(=O)N[C@@H](CCCCNC(=O)c2ccc3c(c2)C(=O)OC32c3ccc4cc(O)ccc4c3Oc3c2ccc2cc(O)ccc32)C(N)=O)NC1=O | Unstable | inactive | Active | 400 nM | 49% | inactive |  |
| CC(C)[C@@H]1NC(=O)[C@H](Cc2ccc(OP(=O)(O)O)cc2)NC(=O)[C@H](CCCNC(=N)N)NC(=O)[C@H](CCCNC(=N)N)NC(=O)[C@@H]2CCCN2C(=O)[C@H]2CCCN2C(=O)[C@@H](C)NC(=O)[C@H](C)NC(=O)[C@H](Cc2ccccc2)NC(=O)[C@H](CC(=O)NCCOCCOCC(=O)N[C@@H](CCCCNC(=O)c2ccc3c(c2)C(=O)OC32c3ccc4cc(O)ccc4c3Oc3c2ccc2cc(O)ccc32)C(N)=O)NC1=O |  |  | inactive |  | 2% |  | 100 nM |
| CC(C)[C@@H]1NC(=O)[C@H](Cc2ccc(O)cc2)NC(=O)[C@H](CCCNC(=N)N)NC(=O)[C@H](CCCNC(=N)N)NC(=O)[C@@H]2CCCN2C(=O)[C@H]2CCCN2C(=O)[C@@H](CCCNC(=N)N)NC(=O)[C@H](Cc2ccc3ccccc3c2)NC(=O)[C@H](Cc2ccccc2)NC(=O)[C@H](CC(=O)NCCOCCOCC(=O)N[C@@H](CCCCNC(=O)c2ccc3c(c2)C(=O)OC32c3ccc4cc(O)ccc4c3Oc3c2ccc2cc(O)ccc32)C(N)=O)NC1=O |  |  | inactive |  | 34% |  | > 10000 nM |
